Assay results taken from ChEMBL document CHEMBL1133564, “A novel series of 4-piperidinopyridine and 4-piperidinopyrimidine inhibitors of 2,3-oxidosqualene cyclase-lanosterol synthase” (J Med Chem, 2000).

Experiments:
Lanosterol synthase [1] = target: T1, Lanosterol synthase (Homo sapiens, UniProt P48449); assay: Compound was tested for its inhibition against human OSC enzyme
T1 sequence (P48449 whole entry): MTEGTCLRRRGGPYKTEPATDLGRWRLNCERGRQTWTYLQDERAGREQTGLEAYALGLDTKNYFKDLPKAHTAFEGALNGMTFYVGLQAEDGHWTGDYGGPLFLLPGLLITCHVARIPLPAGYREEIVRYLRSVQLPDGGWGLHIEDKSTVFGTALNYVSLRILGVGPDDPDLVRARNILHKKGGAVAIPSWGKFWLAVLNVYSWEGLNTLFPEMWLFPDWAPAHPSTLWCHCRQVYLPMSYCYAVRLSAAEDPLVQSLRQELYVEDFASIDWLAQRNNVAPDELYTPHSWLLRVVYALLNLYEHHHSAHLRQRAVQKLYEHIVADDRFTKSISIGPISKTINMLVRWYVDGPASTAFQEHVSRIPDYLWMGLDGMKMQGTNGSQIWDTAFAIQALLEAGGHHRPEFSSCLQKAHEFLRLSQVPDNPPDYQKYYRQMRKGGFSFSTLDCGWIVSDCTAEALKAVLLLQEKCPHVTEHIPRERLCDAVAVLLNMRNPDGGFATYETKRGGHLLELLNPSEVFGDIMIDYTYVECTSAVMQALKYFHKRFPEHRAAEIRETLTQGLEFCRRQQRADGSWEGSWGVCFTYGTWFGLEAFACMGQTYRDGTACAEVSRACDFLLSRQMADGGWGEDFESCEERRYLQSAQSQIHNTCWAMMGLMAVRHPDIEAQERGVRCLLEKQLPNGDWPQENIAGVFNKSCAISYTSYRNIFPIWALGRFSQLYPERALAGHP
How it was run: (§1)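 Rat liver microsomes (15-20 mg/mL protein stock) diluted in 50 mM phosphate buffer pH 7.4 with Tween. Test compound at serial 10-fold dilutions (10^-5 M, 10^-6 M, etc.) preincubated with microsomes 10 min at 37 °C. Oxidosqualene substrate added, then 1 h incubation. Stopped with ethanolic KOH, saponified 80 °C 2 h, hexane-extracted. IC50 by curve fitting with tight-binding model. Human OSC run the same way.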

[2] = Inhibition of cholesterol biosynthesis in rat following 2 mg/kg p.o. administration.; type: functional; conditions: route oral
How it was run: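 Female rats (130 ± 20 g) kept on reversed lighting, dosed orally at 2 mg/kg in DMSO/HPMC (n = 2). Tritiated mevalonate (2.5 µCi) given 1 h later; killed after a further 1 h. Liver saponified in KOH/EtOH 80 °C 2 h, isohexane-extracted, analysed by HPLC. Percent inhibition of cholesterol biosynthesis versus controls, with sterol precursor profile for step selectivity.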

Lanosterol synthase [3] = target: T2, Lanosterol synthase (Rattus norvegicus, UniProt P48450); assay: (§2) In vitro inhibitory activity of the compound against rat microsomal 2,3-Oxidosqualene lanosterol cyclase (OSC); how it was run: as §1
T2 sequence (P48450 whole entry): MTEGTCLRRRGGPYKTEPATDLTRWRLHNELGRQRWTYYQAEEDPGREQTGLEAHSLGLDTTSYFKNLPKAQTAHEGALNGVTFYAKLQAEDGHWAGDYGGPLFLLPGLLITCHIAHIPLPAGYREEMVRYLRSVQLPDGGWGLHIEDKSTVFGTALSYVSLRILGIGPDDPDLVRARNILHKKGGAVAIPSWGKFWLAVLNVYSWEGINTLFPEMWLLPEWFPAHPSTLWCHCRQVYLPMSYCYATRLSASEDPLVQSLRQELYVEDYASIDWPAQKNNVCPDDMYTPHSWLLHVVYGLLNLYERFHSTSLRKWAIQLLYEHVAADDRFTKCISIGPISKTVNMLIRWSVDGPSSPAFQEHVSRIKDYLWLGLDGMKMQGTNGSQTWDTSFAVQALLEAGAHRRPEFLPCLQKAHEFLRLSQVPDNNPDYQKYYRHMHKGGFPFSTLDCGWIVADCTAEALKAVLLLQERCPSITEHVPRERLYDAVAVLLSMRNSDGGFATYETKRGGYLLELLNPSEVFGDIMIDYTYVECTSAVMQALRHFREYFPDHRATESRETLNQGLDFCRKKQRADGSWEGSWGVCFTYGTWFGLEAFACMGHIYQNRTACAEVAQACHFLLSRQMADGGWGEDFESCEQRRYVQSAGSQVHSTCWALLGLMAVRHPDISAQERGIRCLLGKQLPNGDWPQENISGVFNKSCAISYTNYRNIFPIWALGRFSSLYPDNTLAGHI

[4] = Compound was tested for its acid dissociation constant; type: ADME
Lanosterol synthase [5] = target: T2, Lanosterol synthase; assay: In vitro inhibitory activity of the compound against rat microsomal 2,3-Oxidosqualene cyclase-Lanosterol synthase (OSC); how it was run: as §1
[6] = Effective dose (50%) required to inhibit cholesterol biosynthesis in rat after administration of a shallow oral dose; type: functional
How it was run: (§3)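 Female rats (130 ± 20 g) on reversed lighting, given test compound orally across a dose range in DMSO/HPMC (n = 2). Tritiated mevalonate (2.5 µCi) 1 h post-dose; killed 1 h later. Liver saponified, isohexane-extracted, HPLC radio-profile of sterols. ED50 or ED80 for inhibition of cholesterol biosynthesis derived from dose-response.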

[7] = Effective dose (80%) required to inhibit cholesterol biosynthesis in rat after administration of a shallow oral dose; type: functional; how it was run: as §3
[8] = target: T3, Lanosterol synthase (Rattus norvegicus) (UniProt P48450); assay: In vitro percent inhibitory activity against rat microsomal OSC enzyme at 1 uM concentration
T3 sequence (whole entry): T2 sequence (P48450 whole entry)
How it was run: (§4)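 Rat liver microsomal OSC in phosphate-buffered Tween, pH 7.4, with test compound at 1 µM. Preincubation 10 min at 37 °C, then oxidosqualene added for 1 h. Stopped with ethanolic KOH at 80 °C for 2 h, hexane-extracted. Percent inhibition, n = 2.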

[9] = target: T3, Lanosterol synthase (Rattus norvegicus); assay: In vitro percent inhibitory activity of the compound against rat microsomal OSC enzyme at 1 uM concentration; how it was run: as §4
Lanosterol synthase [10] = target: T2, Lanosterol synthase; assay: Compound was tested for its inhibition against rat OSC enzyme; how it was run: as §1
[11] = Effective dose (50%) required to inhibit cholesterol biosynthesis in rat after oral administration; type: functional; how it was run: as §3
[12] = Effective dose (80%) required to inhibit cholesterol biosynthesis in rat after oral administration; type: functional; how it was run: as §3
[13] = target: T3, Lanosterol synthase (Rattus norvegicus); assay: as §2; conditions: concentration not given here; how it was run: as §1
[14] = target: T3, Lanosterol synthase (Rattus norvegicus); assay: Compound was tested for percent inhibition of OSC at 1 uM concentration in rat; how it was run: as §4

## O=C(C1CCN(c2ccncc2)CC1)N1CCN(S(=O)(=O)c2ccccc2)CC1
Lanosterol synthase [1]
  IC50: 143 nM
[2]
  inhibition in vivo at 2 mg/kg: 53%
Lanosterol synthase [3]
  IC50: 326 nM

## O=C(C1CCN(c2ccncc2)CC1)N1CCN(S(=O)(=O)c2ccc(I)cc2)CC1
[4]
  pKa: 9.2
Lanosterol synthase [5]
  IC50: 82 nM
[2]
  inhibition in vivo at 2 mg/kg: 52%
[6]
  ED50: 2 mg/kg
[7]
  ED80: < 20 mg/kg

## O=C(C1CCN(c2ncccn2)CC1)N1CCN(S(=O)(=O)c2ccc(Br)cc2)CC1
[8]
  inhibition: 8%
[2]
  inhibition in vivo at 2 mg/kg: 23%

## O=C(C1CCN(C2=NCCS2)CC1)N1CCN(S(=O)(=O)c2ccc(Br)cc2)CC1
[2]
  inhibition in vivo at 2 mg/kg: 81%
[9]
  inhibition: 100%

## O=C(C1CCN(c2ccncn2)CC1)N1CCN(S(=O)(=O)c2ccc(Br)cc2)CC1
[4]
  pKa: 6.1
Lanosterol synthase [1]
  IC50: 37 nM
Lanosterol synthase [10]
  IC50: 116 nM
[2]
  inhibition in vivo at 2 mg/kg: 81%
[11]
  ED50: 0.5 mg/kg
[12]
  ED80: 1.4 mg/kg
[9]
  inhibition: 100%

## N#Cc1ccc(S(=O)(=O)N2CCN(C(=O)C3CCN(c4ccncc4)CC3)CC2)cc1
[2]
  inhibition in vivo at 2 mg/kg: 12%

## O=C(C1CCN(c2ccncc2)CC1)N1CCN(S(=O)(=O)c2ccc(F)cc2)CC1
[2]
  inhibition in vivo at 2 mg/kg: 46%

## Cc1nccc(N2CCC(C(=O)N3CCN(S(=O)(=O)c4ccc(Br)cc4)CC3)CC2)n1
[4]
  pKa: 7.2
Lanosterol synthase [1]
  IC50: 112 nM
Lanosterol synthase [10]
  IC50: 398 nM
[2]
  inhibition in vivo at 2 mg/kg: 83%
[11]
  ED50: 0.3 mg/kg
[12]
  ED80: 1.2 mg/kg
[9]
  inhibition: 76%

## COc1ccc(S(=O)(=O)N2CCN(C(=O)C3CCN(c4ccncc4)CC3)CC2)cc1
[2]
  inhibition in vivo at 2 mg/kg: 38%

## O=C(c1ccc(Cl)cc1)c1ccc(OC2CN3CCC2CC3)cc1 (centres undefined)
[4]
  pKa: 9.1
[11]
  ED50: 2 mg/kg

## O=C(C1CCN(c2ccncc2)CC1)N1CCN(Cc2ccc(Br)cc2)CC1
[13]
  inhibition: 100%
[2]
  inhibition in vivo at 2 mg/kg: 48%
[11]
  ED50: 1.8 mg/kg

## O=C(C1CCN(c2ccncc2)CC1)N1CCN(S(=O)(=O)c2cccc(C(F)(F)F)c2)CC1
[2]
  inhibition in vivo at 2 mg/kg: 7%

## O=C(C1CCN(c2ccncc2)CC1)N1CCN(S(=O)(=O)c2cccc(F)c2)CC1
[2]
  inhibition in vivo at 2 mg/kg: 52%

## O=C(c1ccc(Br)cc1)N1CCN(C(=O)C2CCN(c3ccncc3)CC2)CC1
[13]
  inhibition: 96%
[2]
  inhibition in vivo at 2 mg/kg: 28%

## O=C(C1CCN(c2ccncc2)CC1)N1CCN(S(=O)(=O)c2ccc(Br)cc2)CC1
[4]
  pKa: 9.2
Lanosterol synthase [1]
  IC50: 161 nM
[14]
  inhibition: 100%
[2]
  inhibition in vivo at 2 mg/kg: 69%
[11]
  ED50: 2 mg/kg
[12]
  ED80: > 2 mg/kg
Lanosterol synthase [3]
  IC50: 228 nM

## O=C(c1ccc(C(F)(F)F)cc1)N1CCC(=Cc2ccc(C3=NCCO3)cc2)CC1
[4]
  pKa: 4.7
[2]
  inhibition in vivo at 2 mg/kg: 93%
[11]
  ED50: 0.4 mg/kg
[12]
  ED80: 1 mg/kg
Lanosterol synthase [3]
  IC50: 90 nM

## Cc1ccc(S(=O)(=O)N2CCN(C(=O)C3CCN(c4ccncc4)CC3)CC2)cc1
[2]
  inhibition in vivo at 2 mg/kg: 66%

## O=C(C1CCN(c2ccncc2)CC1)N1CCN(S(=O)(=O)c2ccc(F)cc2F)CC1
[2]
  inhibition in vivo at 2 mg/kg: 10%

## CCC(C)(C)C(=O)O[C@H]1C[C@@H](C)C=C2C=C[C@H](C)[C@H](CC[C@@H]3C[C@@H](O)CC(=O)O3)[C@H]21 [SIMVASTATIN]
[12]
  ED80: 1.2 mg/kg

## O=C(C1CCN(C2=NCCO2)CC1)N1CCN(S(=O)(=O)c2ccc(Br)cc2)CC1
[13]
  inhibition: 87%
[2]
  inhibition in vivo at 2 mg/kg: 82%

## O=C(C1CCN(c2ccnnc2)CC1)N1CCN(S(=O)(=O)c2ccc(Br)cc2)CC1
[2]
  inhibition in vivo at 2 mg/kg: 54%

## Cc1nsc(N2CCC(C(=O)N3CCN(S(=O)(=O)c4ccc(Br)cc4)CC3)CC2)n1
[2]
  inhibition in vivo at 2 mg/kg: 9%
[9]
  inhibition: 3%

## O=C(C1CCN(c2ccncc2)CC1)N1CCN(S(=O)(=O)c2cccc(Br)c2)CC1
[2]
  inhibition in vivo at 2 mg/kg: 43%
